Measurements from ChEMBL document CHEMBL4190353, “Synthesis, structure-activity relationships and preliminary mechanism of action of novel water-soluble 4-quinolone-3-carboxamides as antiproliferative agents” (Eur J Med Chem, 2017).

Key:
HCT-8 = assay: Cytotoxicity against human HCT8 cells assessed as reduction in cell viability incubated for 24 hrs by MTT assay; type: functional, cell-based; details: HCT-8, 24 h
Procedure, shortened: (§1)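 Cells were kept in McCoy's 5A with 10% fetal bovine serum, streptomycin and 100 units·mL⁻¹ penicillin at 37 °C under 5% CO₂/95% air. Viability was read by MTT optical density. IC50 is the concentration that lowers optical density by 50% relative to untreated cells. Values are means with SD of at least three independent determinations.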

BGC-823 = assay: Cytotoxicity against human BGC823 cells assessed as reduction in cell viability incubated for 24 hrs by MTT assay; type: functional, cell-based; details: BGC-823, 24 h; procedure, shortened: as §1
MCF7 = assay: Cytotoxicity against human MCF7 cells assessed as reduction in cell viability incubated for 24 hrs by MTT assay; type: functional, cell-based; details: MCF7, 24 h; procedure, shortened: as §1
RKO = assay: Cytotoxicity against human RKO cells assessed as reduction in cell viability incubated for 24 hrs by MTT assay; type: functional, cell-based; procedure, shortened: as §1
HeLa = assay: Cytotoxicity against human HeLa cells assessed as reduction in cell viability incubated for 24 hrs by MTT assay; type: functional, cell-based; procedure, shortened: as §1
[1] = Solubility in water; type: physicochemical
HEp-2 = assay: Cytotoxicity against human Hep2 cells assessed as reduction in cell viability incubated for 24 hrs by MTT assay; type: functional, cell-based; details: HEp-2, 24 h; procedure, shortened: as §1
HepG2 = assay: Cytotoxicity against human HepG2 cells assessed as reduction in cell viability incubated for 24 hrs by MTT assay; type: functional, cell-based; details: HepG2, 24 h; procedure, shortened: as §1
HCT-116 = assay: Cytotoxicity against human HCT116 cells assessed as reduction in cell viability incubated for 24 hrs by MTT assay; type: functional, cell-based; details: HCT-116, 24 h; procedure, shortened: as §1
PC-3 = assay: Cytotoxicity against human PC3 cells assessed as reduction in cell viability incubated for 24 hrs by MTT assay; type: functional, cell-based; details: PC-3, 24 h; procedure, shortened: as §1

| solubility [1] | Structure (SMILES) | IC50 (HCT-8) | IC50 (BGC-823) | IC50 (MCF7) | IC50 (RKO) | IC50 (HeLa) | IC50 (HEp-2) | IC50 (HepG2) | IC50 (HCT-116) | IC50 (PC-3) |
| --- | --- | --- | --- | --- | --- | --- | --- | --- | --- | --- |
| > 10000 µg/mL | CCN(CC)CCCNC(=O)c1c[nH]c2cc(F)ccc2c1=O.Cl | 48.5 µM | 46.3 µM | 36.8 µM | 29.8 µM | 39.4 µM | 45.1 µM | > 50 µM | 38.6 µM | > 50 µM |
| – | CCOC(=O)c1cn(C)c2cc(Cl)ccc2c1=O | > 50 µM | 30.2 µM | > 50 µM | > 50 µM | > 50 µM | 25 µM | 38 µM | > 50 µM | > 50 µM |
| > 10000 µg/mL | CCN(CC)CCCNC(=O)c1c[nH]c2cc(Br)ccc2c1=O.Cl | > 50 µM | 44.7 µM | 21.1 µM | 38.7 µM | > 50 µM | 44.7 µM | 45.7 µM | 44.3 µM | > 50 µM |
| – | CCOC(=O)c1cn(Cc2ccccc2)c2cc(Cl)ccc2c1=O | 27.4 µM | 13.8 µM | 15.8 µM | 16.3 µM | 16.2 µM | 19.1 µM | 22.4 µM | 21.3 µM | 27.9 µM |
| > 10000 µg/mL | CCN(CC)CCCNC(=O)c1c[nH]c2cc(OC)ccc2c1=O.Cl | 44.6 µM | 40.8 µM | 34.7 µM | 42.5 µM | 39.8 µM | 40.8 µM | 47.9 µM | 38.9 µM | > 50 µM |
| – | C=CCn1cc(C(=O)OCC)c(=O)c2ccc(Cl)cc21 | 45.2 µM | > 50 µM | 49.8 µM | 48 µM | > 50 µM | > 50 µM | 43.8 µM | > 50 µM | > 50 µM |
| > 10000 µg/mL | CCN(CC)CCCNC(=O)c1cn(CC)c2cc(Cl)ccc2c1=O.Cl | 16.9 µM | 11.7 µM | 14.1 µM | 10.2 µM | 15.1 µM | 9.82 µM | 10.5 µM | 8.78 µM | 12.6 µM |
| > 10000 µg/mL | C=CCn1cc(C(=O)NCCCN(CC)CC)c(=O)c2ccc(Cl)cc21.Cl | 30 µM | 15.1 µM | 35.5 µM | 16.3 µM | 19.1 µM | 14.5 µM | 12.6 µM | 18.7 µM | 14.1 µM |
| – | CCOC(=O)c1cn(CCCc2ccccc2)c2cc(Cl)ccc2c1=O | 17 µM | 18.6 µM | 14.1 µM | 9.86 µM | 14.8 µM | 7.63 µM | 15.1 µM | 10.8 µM | 16.1 µM |
| > 10000 µg/mL | CCN(CC)CCCNC(=O)c1c[nH]c2cc(Cl)ccc2c1=O.Cl | 28.8 µM | 23.4 µM | 22.4 µM | 25.2 µM | 22.4 µM | 25.1 µM | 28.2 µM | 23.3 µM | 39.8 µM |
| > 10000 µg/mL | CCN(CC)CCNC(=O)c1cn(C)c2cc(Cl)ccc2c1=O.Cl | 32.6 µM | 27.6 µM | 22.4 µM | 24.6 µM | 28.9 µM | 17.8 µM | 10.2 µM | 15.6 µM | 31.6 µM |
| > 10000 µg/mL | C=CCn1cc(C(=O)NCCN(CC)CC)c(=O)c2ccc(Cl)cc21.Cl | 30.2 µM | 12 µM | 47.9 µM | 30.1 µM | 38.9 µM | 24 µM | 19.1 µM | 35.6 µM | 44.5 µM |
| > 10000 µg/mL | CCN(CC)CCCNC(=O)c1cn(C)c2cc(Cl)ccc2c1=O.Cl | 22.4 µM | 17.8 µM | 10 µM | 11.2 µM | 9.5 µM | 4.51 µM | 8.72 µM | 9.85 µM | 15.8 µM |
| – | CCOC(=O)c1cn(CC)c2cc(Cl)ccc2c1=O | > 50 µM | 40.7 µM | > 50 µM | > 50 µM | > 50 µM | > 50 µM | 47.9 µM | > 50 µM | > 50 µM |
| – | CCCCn1cc(C(=O)OCC)c(=O)c2ccc(Cl)cc21 | > 50 µM | 43.6 µM | > 50 µM | 45.2 µM | > 50 µM | 35.5 µM | 28.3 µM | 39.8 µM | 41.7 µM |
| – | Oc1ccnc2cc(Cl)ccc12 | > 50 µM | > 50 µM | > 50 µM | > 50 µM | > 50 µM | > 50 µM | > 50 µM | > 50 µM | > 50 µM |
| > 10000 µg/mL | CCN(CC)CCNC(=O)c1cn(CC)c2cc(Cl)ccc2c1=O.Cl | 25.1 µM | 12.3 µM | 25.1 µM | 23.4 µM | 13.8 µM | 42.3 µM | 9.52 µM | 19.8 µM | 15.9 µM |

| Structure (SMILES) | solubility [1] | IC50 (HCT-8) | IC50 (BGC-823) | IC50 (MCF7) | IC50 (RKO) | IC50 (HeLa) | IC50 (HEp-2) | IC50 (HepG2) | IC50 (HCT-116) | IC50 (PC-3) |
| --- | --- | --- | --- | --- | --- | --- | --- | --- | --- | --- |
| CCCCn1cc(C(=O)NCCN(CC)CC)c(=O)c2ccc(Cl)cc21.Cl | > 10000 µg/mL | 46.8 µM | 7.11 µM | 35.5 µM | 16.8 µM | 21.6 µM | 22.6 µM | 6.92 µM | 21 µM | 44.6 µM |
| CCN(CC)CCNC(=O)c1cn(Cc2ccccc2)c2cc(Cl)ccc2c1=O.Cl | > 10000 µg/mL | 23.1 µM | 10.2 µM | 15.8 µM | 14.3 µM | 5.83 µM | 7.02 µM | 4.32 µM | 11.2 µM | 9.5 µM |
| CCCCn1cc(C(=O)NCCCN(CC)CC)c(=O)c2ccc(Cl)cc21.Cl | > 10000 µg/mL | 28.8 µM | 9.12 µM | 12.3 µM | 9.65 µM | 15.4 µM | 11.2 µM | 5.63 µM | 7.84 µM | 8.31 µM |
| CCN(CC)CCCNC(=O)c1cn(Cc2ccccc2)c2cc(Cl)ccc2c1=O.Cl | > 10000 µg/mL | 19.5 µM | 5.21 µM | 4.54 µM | 7.89 µM | 4.9 µM | 4.51 µM | 4.43 µM | 8.65 µM | 10.2 µM |
